According to ChEMBL document CHEMBL1145983, “Novel indolyl aryl sulfones active against HIV-1 carrying NNRTI resistance mutations: synthesis and SAR studies” (J Med Chem, 2003):

Tests used:
[1] = tested on: Human immunodeficiency virus 1; experiment: Anti-HIV activity protecting MT-4 cells from HIV-1 induced cytopathogenicity; assay type: functional, organism-based; conditions: Human immunodeficiency virus 1, MT4
MT4 = experiment: Cytotoxicity, reducing the vaiability of mock-infected cells; assay type: functional; conditions: Homo sapiens
[2] = tested on: Human immunodeficiency virus 1; experiment: Selectivity ratio of CC50/EC50; assay type: functional
Method in brief: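 Ratio of CC50 (MTT viability of mock-infected MT-4 cells) to EC50 (MTT-based 50% protection of HIV-1-infected MT-4 cells from cytopathicity), both determined in parallel.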

MT-4 (Homo sapiens) = experiment: Anti-HIV activity to protect MT-4 cells from cytopathogenicity induced by HIV-1 K103N-Y181C (MTT method)
[3] = target: Human immunodeficiency virus type 1 reverse transcriptase (Human immunodeficiency virus 1, UniProt Q72547); experiment: Activity to inhibit HIV-1 Reverse transcriptase activity in WT IIIB
Method in brief: (§1)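 Purified recombinant RT (wt or K103N mutant) assayed for RNA-dependent DNA polymerase activity. Buffer: 50 mM Tris-HCl pH 7.8, 80 mM KCl, 6 mM MgCl2, 1 mM DTT, 0.1 mg/mL BSA. Template:primer was poly(rC)-oligo(dG)12-18 at 0.5 OD260 unit/mL, with [3H]dGTP. Incubated 30 min at 37 °C; acid-insoluble radioactivity counted on glass-fibre filters. IC50 reported as mean of two experiments.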

[4] = target: Human immunodeficiency virus type 1 reverse transcriptase (Human immunodeficiency virus 1, UniProt Q72547, K103N); experiment: Activity to inhibit HIV-1 Reverse transcriptase activity in K103N; method in brief: as §1
C8166 = experiment: Anti-HIV activity to reduce the amount of p24 in WT IIIB infected C8166 cells; assay type: functional, cell-based; conditions: Homo sapiens
Method in brief: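 HIV-1 IIIB came from supernatants of persistently infected H9/IIIB cells; stock 4.5 × 10^6 CCID50/mL. Acutely infected C8166 cells (1 × 10^4/well) were incubated at 37 °C with or without compound dilutions. p24 was measured by immunoenzymatic kit. Value is the concentration reducing p24 by 90%; mean of three experiments.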

EC50 [1] [µM] | Compound | CC50 (MT4) [µM] | Selectivity index [2] | EC50 (MT-4 (Homo sapiens)) [µM] | IC50 [3] [µM] | IC50 [4] [µM] | EC90 (C8166) [µM]
0.02 | NC(=O)c1[nH]c2ccc(Cl)cc2c1Sc1ccccc1 | 9 | 450 |  |  |  | 
> 32 | CCOC(=O)c1cn(S(=O)(=O)c2ccccc2)c2ccccc12 | 32 |  |  |  |  | 
1.6 | NC(=O)c1[nH]c2ccc(Cl)cc2c1Sc1cc(Cl)ccc1N | 33 | 20 |  |  |  | 
> 200 | CC(C)OC(=O)c1cn(S(=O)(=O)c2ccccc2)c2ccc(Cl)cc12 | > 200 |  |  |  |  | 
3.1 | NC(=O)c1[nH]c2ccc(Cl)cc2c1Sc1ccc(Cl)cc1 | 13 | 4 |  |  |  | 
0.08 | CC(C)c1ccc(S(=O)(=O)c2c(C(N)=O)[nH]c3ccc(Cl)cc23)cc1 | > 200 | >2500 |  |  |  | 
0.05 | Cc1ccc(S(=O)(=O)c2c(C(=O)NN)[nH]c3ccc(Cl)cc23)cc1 | > 200 | >4000 |  |  |  | 
9 | NC(=O)c1[nH]c2ccccc2c1Sc1cc(Cl)ccc1N | 20 | 2.2 |  |  |  | 
> 200 | CCOC(=O)c1cc2cc(Cl)ccc2n1S(=O)(=O)c1ccc(Cl)cc1 | > 200 |  |  |  |  | 
> 150 | O=S(=O)(c1ccccc1)n1ccc2ccccc21 | 150 |  |  |  |  | 
0.5 | NNC(=O)c1[nH]c2ccc(Cl)cc2c1Sc1ccccc1 | 44 | 88 |  |  |  | 
> 100 | CCOC(=O)c1cc2ccccc2n1S(=O)(=O)c1cc(Cl)ccc1[N+](=O)[O-] | > 100 |  |  |  |  | 
> 42 | CCOC(=O)c1cn(S(=O)(=O)c2ccccc2)c2ccc(Cl)cc12 | 42 |  |  |  |  | 
1.9 | CC(C)c1ccc(Sc2c(C(N)=O)[nH]c3ccc(Cl)cc23)cc1 | 52 | 27 |  |  |  | 
1.9 | CCOC(=O)c1[nH]c2ccc(Cl)cc2c1S(=O)(=O)c1cc(Cl)ccc1N | > 200 | 105 |  |  |  | 
> 200 | CCOC(=O)c1cc2cc(Cl)ccc2n1S(=O)(=O)c1ccccc1 | > 200 |  |  |  |  | 
0.015 | CC(=O)c1ccc2[nH]c(C(N)=O)c(S(=O)(=O)c3cc(C)cc(C)c3)c2c1 | > 200 | > 13300 |  |  |  | 
0.3 | NNC(=O)c1[nH]c2ccc(Cl)cc2c1S(=O)(=O)c1ccc(F)cc1 | 44 | 147 |  |  |  | 
> 31 | CCOC(=O)c1cc2cc(Cl)ccc2n1S(=O)(=O)c1cc(Cl)ccc1[N+](=O)[O-] | 31 |  |  |  |  | 
8.3 | CCOC(=O)c1cc2cc(Cl)ccc2n1S(=O)(=O)c1cc(Cl)ccc1N | 39 | 4.7 |  |  |  | 
2.5 | CCOC(=O)c1[nH]c2ccc(Cl)cc2c1Sc1cc(Cl)ccc1N | > 200 | >80 |  |  |  | 

Further lines, the compound ahead of its results:

Compound | EC50 [1] [µM] | CC50 (MT4) [µM] | Selectivity index [2] | EC50 (MT-4 (Homo sapiens)) [µM] | IC50 [3] [µM] | IC50 [4] [µM] | EC90 (C8166) [µM]
NC(=O)c1[nH]c2ccc(Cl)cc2c1S(=O)(=O)c1ccc(Cl)cc1 | 0.011 | > 200 | >18182 |  |  |  | 
CC(C)OC(=O)c1cn(S(=O)(=O)c2ccccc2)c2ccccc12 | > 54 | 54 |  |  |  |  | 
Cc1cc(C)cc(S(=O)(=O)c2c(C(N)=O)[nH]c3ccc(C(C)O)cc23)c1 (stereo unspecified) | 0.025 | > 200 | >8000 |  |  |  | 
NNC(=O)c1[nH]c2ccc(Cl)cc2c1S(=O)(=O)c1cc(Cl)ccc1N | 0.3 | 19 | 63 |  |  |  | 
NC(=O)c1[nH]c2ccccc2c1S(=O)(=O)c1cc(Cl)ccc1N | 0.3 | 3.5 | 11.7 |  |  |  | 
NC(=O)c1cc2cc(Cl)ccc2n1S(=O)(=O)c1ccccc1 | 66 | > 200 | >3 |  |  |  | 
CCOC(=O)c1[nH]c2ccccc2c1S(=O)(=O)c1cc(Cl)ccc1N | 2.5 | > 200 | >91 |  |  |  | 
NC(=O)c1[nH]c2ccc(Cl)cc2c1S(=O)(=O)c1cc(Cl)ccc1N | 0.04 | 4.6 | 115 |  |  |  | 
O=S(=O)(c1ccccc1)n1ccc2cc(Cl)ccc21 | > 75 | 75 |  |  |  |  | 
Cc1cc(C)cc(Sc2c(C(N)=O)[nH]c3ccc(Cl)cc23)c1 | 0.006 | 0.7 | 117 |  |  |  | 
NC(=O)c1cn(S(=O)(=O)c2ccccc2)c2ccc(Cl)cc12 | > 200 | 200 |  |  |  |  | 
CCOC(=O)c1[nH]c2ccccc2c1S(=O)(=O)c1ccccc1 | 3.7 | 157 | 42 |  |  |  | 
NC(=O)c1[nH]c2ccccc2c1Sc1ccccc1 | 1.4 | 14 | 10 |  |  |  | 
CCOC(=O)c1cc2ccccc2n1S(=O)(=O)c1ccccc1[N+](=O)[O-] | > 200 | > 200 |  |  |  |  | 
CCOC(=O)c1[nH]c2ccccc2c1Sc1ccccc1 | > 200 | > 200 |  |  |  |  | 
NNC(=O)c1[nH]c2ccc(Cl)cc2c1Sc1cc(Cl)ccc1N | > 13 | 13 |  |  |  |  | 
CCOC(=O)c1[nH]c2ccccc2c1Sc1cc(Cl)ccc1N | > 200 | > 200 |  |  |  |  | 
Cc1ccc(S(=O)(=O)c2c(C(N)=O)[nH]c3ccc(Cl)cc23)c(C)c1 | 0.004 | 37 | 9250 | 10 |  |  | 
NC(=O)c1[nH]c2ccccc2c1S(=O)(=O)c1ccccc1 | 0.18 | > 200 | > 1110 |  |  |  | 
NNC(=O)c1[nH]c2ccc(Cl)cc2c1Sc1ccc(F)cc1 | 5 | 66 | 13 |  |  |  | 
NC(=O)c1cn(S(=O)(=O)c2ccccc2)c2ccccc12 | > 32 | 32 |  |  |  |  | 
NNC(=O)c1[nH]c2ccc(Cl)cc2c1S(=O)(=O)c1ccc(Cl)cc1 | 0.2 | > 200 | >1000 |  |  |  | 

Compound | EC50 [1] [µM] | CC50 (MT4) [µM] | Selectivity index [2] | EC50 (MT-4 (Homo sapiens)) [µM] | IC50 [3] [µM] | IC50 [4] [µM] | EC90 (C8166) [µM]
NNC(=O)c1[nH]c2ccccc2c1S(=O)(=O)c1ccccc1 | 0.5 | 133 | 266 |  |  |  | 
NNC(=O)c1[nH]c2ccc(Cl)cc2c1Sc1ccc(Cl)cc1 | 10 | 30 | 3 |  |  |  | 
NC(=O)c1[nH]c2ccc(Cl)cc2c1S(=O)(=O)c1c(Cl)cccc1Cl | 0.1 | 40 | 400 |  |  |  | 
Cc1cc(C)cc(S(=O)(=O)c2c(C(=O)NN)[nH]c3ccc(Cl)cc23)c1 | 0.1 | > 200 | >2000 |  |  |  | 
NC(=O)c1[nH]c2ccc(Cl)cc2c1S(=O)(=O)c1ccc(F)cc1 | 0.014 | 17 | 1214 |  |  |  | 
NNC(=O)c1[nH]c2ccc(Cl)cc2c1S(=O)(=O)c1ccccc1 | 0.01 | > 200 | >20000 |  |  |  | 
Cc1ccc(Sc2c(C(=O)NN)[nH]c3ccc(Cl)cc23)cc1 | 1.5 | 129 | 86 |  |  |  | 
CC(C)(C)c1ccc(Sc2c(C(N)=O)[nH]c3ccc(Cl)cc23)cc1 | 8 | 45 | 6 |  |  |  | 
CCOC(=O)c1cc2ccccc2n1S(=O)(=O)c1cc(Cl)ccc1N | 1.8 | 50 | 28 |  |  |  | 
Cc1cc(C)cc(S(=O)(=O)c2c(C(N)=O)[nH]c3ccc(Br)cc23)c1 | 0.002 | 18 | 9000 |  |  |  | 
NNC(=O)c1cc2ccccc2n1S(=O)(=O)c1ccccc1 | > 200 | > 200 |  |  |  |  | 
CCOC(=O)c1[nH]c2ccc(Cl)cc2c1S(=O)(=O)c1ccccc1N | > 200 | > 200 |  |  |  |  | 
Cc1ccccc1Sc1c(C(N)=O)[nH]c2ccc(Cl)cc12 | 0.3 | 26 | 87 |  |  |  | 
NC(=O)c1[nH]c2ccc(Cl)cc2c1Sc1ccc(F)cc1 | 1.4 | 13 | 9 |  |  |  | 
CCOC(=O)c1[nH]c2ccc(Cl)cc2c1Sc1ccccc1N | 2.3 | > 200 | >87 |  |  |  | 
NC(=O)c1cc2ccccc2n1S(=O)(=O)c1ccccc1 | 15 | > 200 |  |  |  |  | 
Cc1ccc(Sc2c(C(N)=O)[nH]c3ccc(Cl)cc23)cc1 | > 0.45 | 0.45 |  |  |  |  | 
CCOC(=O)c1cc2ccccc2n1S(=O)(=O)c1ccccc1 | > 200 | > 200 |  |  |  |  | 
CC(C)(C)c1ccc(S(=O)(=O)c2c(C(N)=O)[nH]c3ccc(Cl)cc23)cc1 | 0.13 | 26 | 200 |  |  |  | 
NC(=O)c1[nH]c2ccc(Cl)cc2c1Sc1c(Cl)cccc1Cl | 1.2 | 61 | 51 |  |  |  | 
Cc1cc(C)cc(S(=O)(=O)c2c(C(N)=O)[nH]c3ccc(Cl)cc23)c1 | 0.004 | 15 | 3750 | 0.65 | 0.031 | > 5 | 0.002
